# Measured values gathered from unrelated publications.
# Each line is one published result; the experiments were not run side by side.
# Observed: enzyme activity
# Action: inhibitor
# CDK5 with p25: Cyclin-dependent kinase 5, with p25 (CDK5, Homo sapiens, UniProt Q00535)
# CDK5 with p35: Cyclin-dependent kinase 5, with p35 (CDK5, Homo sapiens, UniProt Q00535)
Structure (SMILES),target,assay,conditions,remaining activity
CCCOc1ccc(OC)c(F)c1C(=O)c1ccc(C(=O)N[C@@H]2CNC[C@H]2NC(=O)c2ccc3[nH]ncc3c2)cc1,CDK5 with p25,,0.1 µM,112%
Cc1sc(C(=O)NC2COC2)cc1-n1cc(NC(=O)Nc2c(F)cccc2Cl)cn1,CDK5 with p35,,10 µM,103%
CC(C)(O)[C@H]1CC[C@H](Nc2ccc3ncc(-c4cccc(C(F)(F)F)c4)n3n2)CC1,CDK5 with p25,,1 µM,92.2%
O=C(Nc1cnn(-c2csc(C(=O)NC3COC3)c2)c1)Nc1ccccc1Cl,CDK5 with p35,,5 µM,95.4%
Cc1cnc(NC2CCOCC2)nc1-n1cnc(C(=O)NC(CN)c2cc(F)cc(Cl)c2)c1 (stereo not shown),CDK5 with p25,radiometric,1 µM,2%
CCN(CC)c1ccc(C2=NNC(=O)CC2C)cc1[N+](=O)[O-] (stereo not shown),CDK5 with p35,,10 µM,109%
O=C(Nc1cnn(-c2csc(C(=O)NC3COC3)c2)c1)Nc1c(F)cccc1Cl,CDK5 with p35,,5 µM,94.3%
CC[C@H](C)[C@H](NC(=O)[C@H](CCC(N)=O)NC(=O)[C@H](CC(C)C)NC(=O)[C@H](CCSC)NC(=O)[C@H](CCCCN)NC(=O)[C@H](CO)NC(=O)[C@H](CO)NC(=O)[C@H](CCSC)NC(=O)[C@H](CC(C)C)NC(=O)[C@H](CC(N)=O)NC(=O)[C@@H](NC(=O)[C@@H](NC(=O)[C@H](CO)NC(=O)[C@H](CC(C)C)NC(=O)[C@H](CS)NC(=O)[C@H](CCCNC(=N)N)NC(=O)[C@H](CC(=O)O)NC(=O)[C@H](Cc1c[nH]c2ccccc12)NC(=O)[C@H](Cc1ccccc1)NC(=O)[C@H](C)NC(=O)[C@H](CCC(=O)O)NC(=O)[C@@H](N)CCCCN)C(C)C)[C@@H](C)CC)C(=O)N[C@@H](CC(N)=O)C(=O)N[C@@H](C)C(=O)O,CDK5 with p25,radiometric,"500 µM, 20 min",28%
CC(C)(C)c1nc(-c2cccc(NS(=O)(=O)c3c(F)cccc3F)c2F)c(-c2ccnc(N)n2)s1,CDK5 with p35,radiometric,1 µM,82%
COc1cc(Cl)c(C(=O)N[C@@H](CN[C@H]2CC[C@@H](N)CC2)Cc2ccc(C#N)cc2)cc1-c1ccc(CN[C@H](C)c2ccc(C)cc2)o1,CDK5 with p35,,1 µM,88%
